Assay results: ChEMBL document CHEMBL1144898, “Structure-based design and synthesis of novel potent Na+,K+ -ATPase inhibitors derived from a 5alpha,14alpha-androstane scaffold as positive inotropic compounds” (J Med Chem, 2003)

How the values were obtained:
[1] = molecular target: Sodium/potassium-transporting ATPase; assay: Inhibitory activity against Na+/K+ ATPase was determined; assay type: protein-complex assay, Canis lupus familiaris
Cavia porcellus [2] = assay: Inotropic activity by slow intravenous infusion in anesthetized guinea pigs(Dose inducing maximum positive inotropic effect); assay type: functional
In short: (§1)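 Anesthetized guinea pigs given compound by slow intravenous infusion; contractility read as +dP/dtmax. Values are the maximal increase in +dP/dtmax, the dose inducing the maximum inotropic effect, and the dose raising +dP/dtmax by 80% taken from dose–response curves.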

Cavia porcellus [3] = assay: Inotropic activity by slow intravenous infusion in anesthetized guinea pigs(Maximal increase in+dp/dtmax); assay type: functional; in short: as §1
Cavia porcellus [4] = assay: Inotropic activity by slow intravenous infusion in anesthetized guinea pigs(Inotropic potency:dose increasing +dp/dtmax by 80%); assay type: functional; in short: as §1
Cavia porcellus [5] = assay: Inotropic activity by slow intravenous infusion in anesthetized guinea pigs (dead/treated ratio = 1/3); assay type: functional
[6] = (§2) Inotropic activity by slow intravenous infusion in anesthetized guinea pigs; assay type: organism-based, Cavia porcellus; details: guinea pig, in vivo, read-out: LD/ED80
Cavia porcellus [7] = assay: Inotropic activity by slow intravenous infusion in anesthetized guinea pigs (dead/treated ratio = 3/3); assay type: functional
Cavia porcellus [8] = assay: as §2; assay type: organism-based; details: guinea pig, in vivo
Cavia porcellus [9] = assay: Inotropic activity by slow intravenous infusion in anesthetized guinea pigs (dead/treated ratio = 1/5); assay type: functional
[10] = test system: Sodium/potassium-transporting ATPase (Canis lupus familiaris); assay: Inhibition activity against Na+/K+ ATPase (relative potency in comparison to digitoxigenin)
Cavia porcellus [11] = assay: Inotropic activity by slow intravenous infusion in anesthetized guinea pigs (dead/treated ratio = 10/10); assay type: functional
Cavia porcellus [12] = assay: Inotropic activity by slow intravenous infusion in anesthetized guinea pigs (dead/treated ratio = 7/8); assay type: functional

Structure (SMILES)	IC50 [1]	EDmax (Cavia porcellus [2])	Increase (Cavia porcellus [3])	ED80 (Cavia porcellus [4])	further results
C[C@]12CC/C(=N/OCCCN)C[C@@H]1[C@H](O)CC1C2CC[C@]2(C)C(O)CC[C@@H]12 (stereo not given in full)	3 µM				
C[C@]12CCC(=NOCCN)C[C@@H]1[C@H](O)CC1C2CC[C@]2(C)C(O)CC[C@@H]12 (stereo not given in full)	1.6 µM				
C[C@]12CC/C(=N\OCCCN)C[C@@H]1[C@H](O)C[C@@H]1[C@@H]2CC[C@]2(C)C(O)CC[C@@H]12 (stereo not given in full)	2 µM	7.37 µM/kg	99%	1.58 µM/kg	Dead/treated (Cavia porcellus [5]): 1
CC(=O)NCCO/N=C1\CC[C@@]2(C)[C@H](C1)C(=O)C[C@@H]1[C@@H]2CC[C@]2(C)C(=O)CC[C@@H]12	> 10 µM				
C[C@]12CC/C(=N\OCCN)C[C@@H]1[C@H](O)C[C@@H]1[C@@H]2CC[C@]2(C)C(O)CC[C@@H]12 (stereo not given in full)	2 µM	4.13 µM/kg	158%	0.97 µM/kg	selectivity ratio [6]: 9.6; Dead/treated (Cavia porcellus [7]): 3
C[C@]12CC/C(=N\OCCN)C[C@@H]1C(=O)C[C@@H]1[C@@H]2CC[C@]2(C)C(O)CC[C@@H]12 (stereo not given in full)	0.6 µM				
C[C@]12CC/C(=N\OCCCN)C[C@@H]1C(=O)C[C@@H]1[C@@H]2CC[C@]2(C)C(=O)CC[C@@H]12	0.8 µM	18.2 µM/kg	129%	6.55 µM/kg	Dead/treated (Cavia porcellus [5]): 1
C[C@]12CC/C(=N\OCCN)C[C@@H]1C(O)C[C@@H]1[C@@H]2CC[C@]2(C)C(O)CC[C@@H]12 (stereo not given in full)	10 µM				
C[C@]12CC/C(=N/OCCN)C[C@@H]1[C@H](O)CC1C2CC[C@]2(C)C(O)CC[C@@H]12 (stereo not given in full)	12 µM				
C[C@]12CCC(=NOCCN)C[C@@H]1[C@@H](O)C[C@@H]1[C@@H]2CC[C@]2(C)C(=O)CC[C@@H]12 (stereo in doubt; 22g)	1.2 µM	54.6 µM/kg	207%	5.3 µM/kg	LD/ED80 (Cavia porcellus [8]): 17.8; Dead/treated (Cavia porcellus [9]): 1
C[C@]12CCC(=NOCCN)C[C@@H]1[C@@H](O)C[C@@H]1[C@@H]2CC[C@]2(C)C(=O)CC[C@@H]12 (stereo in doubt; 22n)	2.5 µM	111.2 µM/kg	154%	14.8 µM/kg	selectivity ratio [6]: 9.2; Dead/treated (Cavia porcellus [5]): 1
C[C@H]1/C(=C/C(=O)OCCN(C)C)CCC2C1C(=O)CC1C(C)(C)[C@@H](O)CC[C@]21C (stereo not given in full) [CASSAINE]	5 µM				Relative potency [10]: 0.1
C[C@H]1O[C@@H](O[C@H]2[C@@H](O)C[C@H](O[C@H]3[C@@H](O)C[C@H](O[C@H]4CC[C@@]5(C)[C@H](CC[C@@H]6[C@@H]5C[C@@H](O)[C@]5(C)[C@@H](C7=CC(=O)OC7)CC[C@]65O)C4)O[C@@H]3C)O[C@@H]2C)C[C@H](O)[C@@H]1O [DIGOXIN]		0.97 µM/kg	127%	0.41 µM/kg	Dead/treated (Cavia porcellus [11]): 10
C[C@]12CCC(=NOCCN)C[C@@H]1C(=O)C[C@@H]1[C@@H]2CC[C@]2(C)C(=O)CC[C@@H]12 [ISTAROXIME]		17.9 µM/kg	190%	4.84 µM/kg	selectivity ratio [6]: 20.2; Dead/treated (Cavia porcellus [12]): 7
